Legend:
Hamster [1] = assay: Hypocholesterolemic effect in high cholesterol-fed hamster assessed as reduction in plasma total cholesterol at 50 mg/kg, po for 7 days; format: functional, Cricetinae; design: scale not given: the % may be the effect or the level left
Summary of the method: (§1)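 Blood was collected at sacrifice on the last dosing day for lipid analysis. Plasma total cholesterol and HDL-C were measured by a commercial kit using a modified cholesterol oxidase method.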

Hamster [2] = assay: Hypocholesterolemic effect in high cholesterol-fed hamster assessed as increase in HDL-cholesterol at 50 mg/kg, po for 7 days; format: functional, Cricetinae; summary of the method: as §1

SMILES | Activity (Hamster [1]; 50 mg/kg) [%] | Activity (Hamster [2]; 50 mg/kg) [%] | Activity (Hamster [1]) [%] | Activity (Hamster [2]) [%]
COc1ccc([C@@H]2[C@@H](CCC(=O)Nc3ccc(C)cc3)C(=O)N2c2ccc(OC)cc2)cc1 (relative stereo) | 20.9 | 12.4 | – | –
COc1ccc([C@@H]2[C@@H](CCC(O)(c3ccccc3)c3ccccc3)C(=O)N2c2ccc(F)cc2)cc1 (relative stereo) | – | – | 16.3 | 35
COc1ccc([C@@H]2[C@@H](CCC(O)(c3ccccc3)c3ccccc3)C(=O)N2c2ccccc2C)cc1 | – | – | 34.8 | 14.5
COc1ccc([C@@H]2[C@@H](CCC(=O)Nc3ccc(C)cc3)C(=O)N2c2ccc(OC)cc2)cc1 | 28.1 | 21.7 | – | –
COc1ccc([C@@H]2[C@@H](CCC(O)(c3ccc(F)cc3)c3ccc(F)cc3)C(=O)N2c2ccc(Br)cc2)cc1 (relative stereo) | – | – | 11.2 | 32.9
COc1ccc([C@H]2[C@H](CCC(=O)Nc3ccc(Cl)cc3)C(=O)N2c2ccc(C)cc2)cc1 (relative stereo) | – | – | 26.3 | 17.8
COc1ccc([C@@H]2[C@@H](CCC(=O)Nc3ccc(C)cc3)C(=O)N2c2ccc(C)cc2)cc1 (relative stereo) | – | – | 18.7 | 23.9
COc1ccc([C@@H]2[C@@H](CCC(=O)Nc3ccc(Cl)cc3)C(=O)N2c2ccc(C)cc2)cc1 | – | – | 31.6 | 13.7
Cc1ccccc1N1C(=O)[C@H](CCC(O)(c2ccc(F)cc2)c2ccc(F)cc2)[C@H]1c1ccc2c(c1)OCO2 | – | – | 10.4 | 24.8
COc1ccc([C@@H]2[C@@H](CCC(=O)Nc3ccc(C)cc3)C(=O)N2c2ccccc2)cc1 (relative stereo) | – | 13.9 | – | –
O=C1[C@H](CCC(O)(c2ccccc2)c2ccccc2)[C@@H](c2ccc3c(c2)OCO3)N1c1ccc(Cl)cc1 (relative stereo) | – | – | 28.7 | 11.4
COc1ccc([C@@H]2[C@@H](CCC(=O)Nc3ccc(C)cc3)C(=O)N2c2ccccc2)cc1 | – | 22.1 | – | –
COc1ccc(N2C(=O)[C@H](CCC(O)(c3ccc(F)cc3)c3ccc(F)cc3)[C@H]2c2cc3c(cc2Br)OCO3)cc1 | – | – | 19.8 | 31.8
O=C1[C@H](CC[C@H](O)c2ccc(F)cc2)[C@@H](c2ccc(O)cc2)N1c1ccc(F)cc1 [EZETIMIBE] | – | – | 48.7 | 37.3
COc1ccc([C@@H]2[C@@H](CCC(=O)Nc3ccc(Cl)cc3)C(=O)N2c2ccc(OC)cc2)cc1 (relative stereo) | – | – | 16.3 | 20.1
